Data on four compounds can be found in article PMC3085913 (NeuroImage, 2011).

Data set [1] concerns Aβ plaques in APP and APP/PS1 transgenic AD mice. The note with it: MRI after injection; ref Wadghiri et al., 2003; cited from earlier work.
The test system of data set [2] is blood brain barrier. The note with it: rodents, after intra-arterial carotid injection; ref McCarty et al., 2009; cited from earlier work.
Data set [3] deals with humans. The note with it: patients, ref Castillo et al., 2009, Tang and Lobel; cited from earlier work.
Data set [4] relates to N2a mouse neuroblastoma cells. The data set is described as follows: MTS cell proliferation. The note with it: 72 hrs. In kind it is cell-based.
The subject of data set [5] is amyloid plaques in APP/PS1 Tg and wild-type mouse brain. In kind it is in vivo. The conditions noted are these: two 14-month-old APP/PS1 mice, before and 6 hs after contrast injection; data not shown. The procedure, abridged:
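Mice received the test conjugate at 0.2 mmol Fe/kg in 200 μl 15% mannitol/PBS by right femoral vein infusion at 60 μl/min, under isoflurane (2.5% induction, 1–1.5% maintenance). Scanned 6 h post-injection; two 14-month-old APP/PS1 mice were also scanned pre-injection. 3D four-echo acquisition; third echo (TE=12.3 ms) gave the T2*-weighted images. Checked against matched immunostained sections.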

The test system of data set [6] is amyloid plaques in APP/PS1 Tg mouse brain. The class given is in vivo. The note with it: femoral i.v. with mannitol; third echo, TE = 17.5. The procedure, abridged:
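Aged 13–17-month APP/PS1 mice and age-matched C57Bl/6J controls received the test conjugate at 0.2 mmol Fe/kg in 200 μl 15% mannitol/PBS, infused via right femoral vein at 60 μl/min under isoflurane. Later: pentobarbital 150 mg/kg i.p., transaortic perfusion with PBS then 4% paraformaldehyde. Extracted brains scanned overnight, up to four together; third echo of four-echo set. 6E10/4G8 histology for matching. 13 Tg vs 12 wild-type.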

For data set [7], the system named is APP/PS1 Tg and wild-type mouse brain (amyloid plaques). Kind of data set: ROI-based absolute T2* measurement, in vivo μMRI. The conditions noted are these: contrast injected APP/PS1 Tg versus contrast injected wild-type mice.
Data set [8] concerns APP/PS1 Tg versus wild-type mouse brain (amyloid plaques). Kind of data set: Voxel-based morphometry. The class given is in vivo. The conditions noted are these: for VBM cluster T-score: WT n=12 vs AD Tg n=13; for VBM cluster Extent: WT n=12 vs AD Tg n=13 after contrast injection.
Data set [9] has as its system APP/PS1 Tg and wild-type mice. The data set is described as follows: Toxicity observed in experimental animals. The class given is in vivo, mouse. The conditions noted are these: 0.2 mmol Fe/kg femoral i.v. with 15% mannitol.

Entries after “also recorded” stand apart in the source; their conditions may differ.

On to “MION-Aβ1-40: Aβ1-40 magnetically labeled with monocrystalline iron oxide nanoparticles (MION)”, for which the “plaque visualization as hypointense spots (in words)” value in [1] was “hypointense spots characterized by loss of signal intensity”.
In the case of `OC[C@@H](O)[C@@H](O)[C@H](O)[C@H](O)CO` [mannitol], the “time of maximum BBB disruption, intra-arterial carotid” value in data set [2] was 5 min. Further, in data set [3], the “tolerability of intravenous mannitol (in words)” value was “much better tolerated and is used safely in patients”.
As for “USPIO-Aβ1-42: ultrasmall superparamagnetic iron oxide (USPIO) nanoparticles linked to Aβ1-42 peptide using standard EDC/NHS coupling methods”, in data set [4] (bound Aβ1-42 10 μM, Newman-Keuls post-hoc), the “cell viability, USPIO versus USPIO-Aβ1-42 (significance in words)” value is “did not differ significantly”. Also, in [4] (bound Aβ1-42 10 μM, USPIO matched, Newman-Keuls post-hoc), the “cell viability versus control untreated cells (significance in words)” value was “did not differ significantly”. The “amyloid plaque detection pre- versus postinjection” value in data set [5] is recorded as “Amyloid plaques were only detected in the postinjection images”. In data set [6], the “plaque detection on ex vivo μMRI, APP/PS1 mice” value is “Amyloid plaques were also detected; also recorded: Many plaques can be detected in APP/PS1 mice”. For the same compound, the “p, T2* difference in left and right cortex (Figure 5C)” value in data set [7] is on record as < 0.01. In [8] (APP/PS1 (n=13) versus wild-type (n=12), USPIO-Aβ1-42 injected), the “VBM difference in cerebellum (in words)” value is “No differences were seen in the cerebellum”. Also, the “VBM cluster T-score” value in [8] (cluster AuD, Cortex (R)) is 3.02; in data set [8] (cluster FrA, Cortex (L)), 5.03; in data set [8] (cluster HDB, Cortex (R)), 4.02; in [8] (cluster LEnt, Cortex (L)), 3.78; in data set [8] (cluster M1, Cortex (L)) it was 3.48; in data set [8] (cluster M2, Cortex (R)), 3.71. Moreover, the “VBM cluster T-score” value came out at 4.42 in data set [8] (cluster PoDG, Hippocampus (R)); 5.00 in data set [8] (cluster RSG, Cortex (L)); 4.92 in data set [8] (cluster S1BF, Cortex (L)); 3.30 in [8] (cluster S1FL, Cortex (L)); 4.27 in data set [8] (cluster S1FL, Cortex (R)); 4.72 in [8] (cluster SuG, Colliculus (R)). Besides, the “VBM cluster Extent” value in data set [8] (cluster AuD, Cortex (R)) was 1388 voxels; in data set [8] (cluster FrA, Cortex (L)) it was 1123 voxels; in data set [8] (cluster HDB, Cortex (R)), 685 voxels; in [8] (cluster LEnt, Cortex (L)), 656 voxels; in data set [8] (cluster PoDG, Hippocampus (R)) it was 20830 voxels; in data set [8] (cluster RSG, Cortex (L)), 1624 voxels. The “VBM cluster Extent” value in data set [8] (cluster S1BF, Cortex (L)) is recorded as 36911 voxels; in data set [8] (cluster S1FL, Cortex (L)), 653 voxels; in data set [8] (cluster S1FL, Cortex (R)), 4637 voxels; in data set [8] (cluster SuG, Colliculus (R)) it was 2194 voxels. The “toxicity in experimental animals (in words)” value in data set [9] is reported as “no evidence of toxicity in our experimental animals”.
Turning to “Aβ1-42: Aβ 1-42 peptide synthesized in the W.M. Keck Facility at Yale University [reference compound]”, the “reduction in cell viability” value in data set [4] (10 μM, MTS, 490 nm, percent of non-treated control) is listed as 50%.
